We go through 21 compounds from ChEMBL document CHEMBL1124548 (1989).

Experiment [1] has as its target Human immunodeficiency virus type 1 reverse transcriptase (Human immunodeficiency virus 1) (UniProt Q72547). Description: Inhibitory activity against HIV-1 replication in MT-4 cells. The class given is functional, cell-based. The conditions noted are these: MT4. The method, boiled down:
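HTLV-IIIB strain of HIV in MT-4 cells, run in parallel with cytotoxicity on uninfected MT-4 cells. The read-out is protection of infected cells from virus-induced cytopathic effect. ED50 is the dose giving 50% protection.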

For the next experiment, the system named is MT4. Put plainly: Cytotoxic dose in MT-4 cells. The conditions noted are these: Homo sapiens, read-out: CD50 (the source's name). The class given is functional.
For experiment [2], the target named is Human immunodeficiency virus type 1 reverse transcriptase (Human immunodeficiency virus 1) (UniProt Q72547). Description: Selectivity index is the […] values against inhibition of HIV-1 in MT-4 cells. The class given is functional, cell-based. The settings on record: MT4. The method, boiled down: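 Selectivity index is CD50 (50% viability reduction of uninfected MT-4 cells) divided by ED50 (50% protection of HIV-infected MT-4 cells against cytopathic effect). Both come from parallel assays.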

Take `O=c1[nH]c(=O)n([C@H]2C[C@H](F)[C@@H](CO)O2)cc1F`: the ED50 in experiment [1] was over 20 µM. Moreover, the CC50 with MT4 turned out to be 40 µM. Besides, the SI in experiment [2] is under 2.
Regarding `[N-]=[N+]=N[C@H]1C[C@H](n2c(Br)nc3c(N)ncnc32)O[C@@H]1CO`, in experiment [1], the ED50 is over 500 µM. In addition, the CC50 in the experiment with MT4 came out at 409 µM. Besides, the SI in experiment [2] was under 1.
As to `[N-]=[N+]=N[C@H]1C[C@H](n2cnc3c(N)ncnc32)O[C@@H]1CO`, the ED50 in experiment [1] is 5 µM.
In turn, `Cc1cn([C@H]2C[C@H](F)[C@@H](CO)O2)c(=O)nc1N` came in with an ED50 in experiment [1] of 1.7 µM. Besides, the CC50 in the experiment with MT4 is 7.7 µM. Besides, the SI in experiment [2] came out at 4.5.
Take `Nc1ncnc2c1ncn2[C@H]1CC[C@@H](CO)O1`: the ED50 in experiment [1] amounted to 6.4 µM. The CC50 with MT4 came out at 890 µM. For the same compound, the SI in experiment [2] came out at 139.
Consider `COc1ccn([C@H]2C[C@H](F)[C@@H](CO)O2)c(=O)n1`, for which the ED50 in experiment [1] was 46 µM. Also, in the experiment with MT4, the CC50 was 348 µM. In addition, the SI in experiment [2] came to 7.6.
The corresponding values for `O=c1[nH]c(=O)n([C@H]2C[C@H](F)[C@@H](CO)O2)cc1Cl` [RALURIDINE] are 0.38 µM, 535 µM and 1410.
As to `Cc1cn([C@@H]2O[C@H](CO)C[C@H]2F)c(=O)nc1N`, the ED50 in experiment [1] is over 500 µM. Further, in the experiment with MT4, the CC50 is over 500 µM.
In experiment [1], `Cc1cn([C@@H]2O[C@H](CO)C[C@@H]2F)c(=O)[nH]c1=O` registered an ED50 of over 500 µM. Also, the CC50 with MT4 was over 500 µM.
For the compound `O=c1[nH]c(=O)n([C@H]2C[C@H](F)[C@@H](CO)O2)cc1I`, the ED50 in experiment [1] came to 0.16 µM. Moreover, the CC50 in the experiment with MT4 is 2.17 µM. Besides, in experiment [2], the SI stood at 13.6.
For `Cc1cn([C@H]2C[C@H](N=[N+]=[N-])[C@@H](CO)O2)c(=O)[nH]c1=O` [ZIDOVUDINE], in experiment [1], the ED50 was 0.003 µM. In addition, the CC50 with MT4 worked out at 4.8 µM. The SI in experiment [2] is 1600.
In experiment [1], `[N-]=[N+]=N[C@H]1C[C@H](n2cnc3c(O)ncnc32)O[C@@H]1CO` gave an ED50 of over 8 µM. In addition, in the experiment with MT4, the CC50 is 15 µM. Also, the SI in experiment [2] is under 2.
Compound `O=c1ccn([C@H]2C[C@H](F)[C@@H](CO)O2)c(=O)[nH]1` showed an ED50 in experiment [1] of 0.04 µM. Moreover, the CC50 in the experiment on MT4 came to 16 µM. Further, the SI in experiment [2] amounted to 400.
Take `OC[C@H]1O[C@@H](n2cnc3c(O)ncnc32)C[C@@H]1F`: the ED50 in experiment [1] worked out at 484 µM. In addition, the CC50 in the experiment with MT4 turned out to be 500 µM. Besides, the SI in experiment [2] turned out to be 1.
For the compound `Nc1ncnc2c1ncn2[C@H]1C[C@H](F)[C@@H](CO)O1`, in experiment [1], the ED50 amounted to 50 µM. The CC50 with MT4 worked out at 557 µM. Besides, the SI in experiment [2] stood at 11.1.
The compound `Cc1cn([C@H]2C[C@H](F)[C@@H](CO)O2)c(=O)[nH]c1=O` [ALOVUDINE] had an ED50 in experiment [1] of 0.001 µM. Also, the CC50 in the experiment with MT4 was found to be 0.197 µM. The SI in experiment [2] worked out at 197.
For `Cc1cn([C@@H]2O[C@H](CO)C[C@H]2F)c(=O)[nH]c1=O`, in that order: 53 µM, over 500 µM and over 9.4.
The corresponding values for `Nc1ccn([C@@H]2O[C@H](CO)C[C@@H]2F)c(=O)n1` are 9.8 µM, 117 µM and 12.
For `Nc1ncnc2c1nc(Br)n2[C@H]1CC[C@@H](CO)O1`, in that order: 484 µM, 500 µM and 1.
Regarding `Cc1cn([C@H]2C=C(F)[C@@H](CO)O2)c(=O)[nH]c1=O`, the ED50 in experiment [1] came to 11 µM. Besides, the CC50 in the experiment on MT4 was determined as 240 µM. Further, the SI in experiment [2] came to 22.
In turn, `O=c1[nH]c(=O)n([C@H]2C[C@H](F)[C@@H](CO)O2)cc1Br` yielded an ED50 in experiment [1] of 0.41 µM. For the same compound, in the experiment with MT4, the CC50 is 24 µM. In addition, in experiment [2], the SI was determined as 59.
